Bioassay records: PubChem BioAssay, several laboratories
An excerpt weighted towards active compounds, which were near 1.6% of everything screened.
Arrestin-AP2 inh = human beta-arrestin and AP2 interaction inhibition | FITC-arrestin peptide / GST-AP2 beads, flow cytometry; AP2 beta2 appendage carries R879A mutation | 340,000 tested, 0.31% active | inhibition, % at 10 µM;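 active means inhibition above a set limit, near 3 SD of compounds lacking own fluorescence, cut at about 54% in these data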;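 further: plate controls were DMSO wells for no effect and 5 µM unlabelled arrestin peptide for full effect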
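System: GST-AP2 R879A bound to glutathione beads, E. coli-expressed. Also added: 50 nM FITC-arrestin peptide. Schedule: compound with beads 12 min RT, then probe 1 h RT. Signal: bead flow cytometry, FITC channel. Read-out basis: percent response.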
MT1-MMP act inh = inhibitors of human MT1-MMP activation | 360,000 tested, 0.061% active | P50281 | HT1080 RFP-PRO-GFP cells, GFP/RFP ratio fluorescence, overnight; percent of plate control window, DMSO zero | GFP/RFP ratio change, % at 20 µM;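 active means GFP/RFP ratio change of at least 30% with cell ATP level not reduced by more than half and red fluorescence within 50% of control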
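Assay system: HT1080 cells carrying an RFP-PRO-GFP reporter | Dosing: Single dose of 20 µM compound, 1% DMSO final | Incubation: Cells overnight before dosing, compound overnight, 37 °C, 5% CO2 | Evaluation: GFP/RFP fluorescence ratio | Control set: DMSO and RFP-L50D-GFP cell wells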
Rin1-Abl PPI inh = blocks binding of human Rin1 to Abl; P00519+Q13671; 360,000 tested, 0.4% active; TR-FRET Rin1/Abl binding, biochemical; AID 588664; inhibition, % at 7.35 µM; in the data active means inhibition above about 5%, passing the limit was not always enough
TbMetRS inhib = Trypanosoma brucei MetRS inhibition; 360,000 tested, 0.4% active; AID 624268; purified T. brucei MetRS, ATP depletion, Kinase-Glo luminescence; inhibition, % at 11.9 µM;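 active means inhibition above a per-plate cutoff of the control wells' mean inhibition plus 3 SD, cut at about 5.5% in these data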;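 further: 0% = DMSO wells median and 100% = median of wells with control inhibitor compound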
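Test system: purified T. brucei MetRS enzyme. Also added: ATP, methionine and E. coli bulk tRNA substrates. Compound: 11.9 µM single point. Schedule: 15 min enzyme-compound preincubation, 2 h reaction, 10 min detection, 25 °C. Signal: luciferase luminescence of residual ATP, Kinase-Glo. Evaluation: percent inhibition versus plate control medians. Controls: DMSO wells, low control.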
SKN-1 block = inhibitors of C. elegans SKN-1. C. elegans VP596 Pgst-4::GFP/RFP ratio, acrylamide-induced, 24 h. inhibition, % at 21.8 µM. 360,000 tested, 0.49% active. AID 624304;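 active means interference check ratio from 0.5 to 1.5 plus GFP to RFP signal ratio inhibition reaching or exceeding a fixed threshold, cut at about 30% in these data, passing the limit was not always enough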
Rin1-Abl confirm = Rin1-Abl interaction inhibition confirmation; TR-FRET Rin1-Abl binding, purified proteins; 1,300 tested, 49% active; inhibition, % at 7.35 µM; shares compounds with Rin1-Abl PPI inh
GFP quench = GFP fluorescence interference artifact. shares compounds with Rin1-Abl PPI inh. inhibitors/quenchers counterscreen. inhibition, % at 6.75 µM. 1,300 tested, 8.5% active;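 further: ABL1-eGFP fusion protein alone without its partner RIN1-SBP; 0% = protein with vehicle and 100% = wells lacking protein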
GFP quench DR = GFP fluorescence interference dose response. shares compounds with Rin1-Abl PPI inh. GFP fluorescence interference/quenching counterscreen. IC50, µM. 230 tested, under 10 active. AID 602182; call rule not given here;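 further: ABL1-eGFP fusion protein alone without its RIN1 binding partner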
The depositor's hits bear a star; nt = not tested or not shown. Unless noted, no stated cut-off is given here; in the data, active means inhibition above about 6.5%; inactive means the rest.

SMILES | Arrestin-AP2 inh | MT1-MMP act inh | Rin1-Abl PPI inh | TbMetRS inhib | SKN-1 block | Rin1-Abl confirm | GFP quench | others
NC(Cc1ccc(Cl)cc1)c1csc(Nc2ccc(-c3ccccc3)nn2)n1 (stereo not given) | nt | -2 | -3 | 0 | 1 | nt | nt
Cc1c(NC(=O)c2ccc(Cl)s2)c(=O)n(-c2ccccc2)n1C | 2 | -5 | 6.2* | 0 | -8 | -2 | 1
CC1CCCCN1c1ncnc(N)c1[N+](=O)[O-] (stereo not given) | 6 | -19 | 7.2* | 0 | 7 | 0 | 0
COc1cc(CCN(C(=O)c2cccc(S(C)(=O)=O)c2)C(CCc2ccccc2)c2nc3ccccc3[nH]2)cc(OC)c1 (stereo not given) | nt | -1 | 1 | 1 | 10 | nt | nt
O=C(Nc1nc(-c2ccc(S(=O)(=O)N3CCCCCC3)cc2)cs1)c1cccs1 | -3 | nt | -4 | -2 | 1 | nt | nt
CC(=O)c1ccc(OCC(O)CN2CCN(c3ccccn3)CC2)cc1 (stereo not given) | nt | 5 | 9.3* | 0 | 21 | -1 | 0
COc1ccc(C(C(=O)NC2CCCCC2)N(C(=O)c2snc(C(N)=O)c2N)c2ccc(OC)cc2OC)cc1 (stereo not given) | 25 | -2 | 18* | 0 | 10 | 15* | 0
COc1ccc(NC(=O)Cn2c(=O)n(CC3CCCO3)c(=O)c3cc(OC)c(OC)cc32)cc1OC (stereo not given) | 20 | 3 | 9.9* | 0 | -8 | 8.8* | 0
Cc1ccc(-c2nn3c(-c4ccco4)nnc3c3ccccc23)cc1S(=O)(=O)NCC1CCCO1 (stereo not given) | 14 | 13 | 11* | 0 | -3 | 27* | 1 | GFP quench DR=>68
Cc1ccc(NC(=O)COC(=O)Cn2cnc3ccccc32)c(C)c1 | 9 | 4 | 3 | 0 | 1 | nt | nt
CCOC(=O)c1ccc(NC(=O)CSc2nc3cccnc3n2C)cc1 | 5 | 1 | 9.9* | 1 | 4 | 6 | -1
Clc1ccc(C(c2cccs2)N2CCNCC2)cc1 (stereo not given) | nt | -11 | 2 | 0 | 10 | nt | nt
O=C(CN1CCCCC1)N1CCc2ccccc21 | 2 | 2 | -1 | 0 | -5 | nt | nt
C=CCn1c(SCC(=O)Nc2ccc3c(c2)OCO3)nnc1-c1ccccc1 | 1 | -1 | 2 | -1 | -18 | nt | nt
CCOC(=O)CCCCCC(=O)Nc1ccc2c(c1)C(=O)N([C@H](C)CO)C[C@@H](C)[C@@H](CN(C)C(=O)CCC(F)(F)F)OCCCC[C@H](C)O2 | nt | -1 | 51* | 0 | -19 | 55* | 0 | GFP quench DR=>68
C=CCN=C1CC(C)(C)CC(=O)/C1=C(/O)CCC(=O)OC | -4 | -1 | -1 | 0 | -2 | nt | nt
CC1(C(=O)O)CCCN(C(=O)c2ccc(OC(F)F)cc2)C1 (stereo not given) | nt | 13 | -5 | 0 | -6 | nt | nt
CNc1nc(OC)nc(N(C#N)CN2C(=O)c3ccccc3S2(=O)=O)n1 | 42 | -1 | 19* | -1 | -3 | 1 | 0
COc1ccc(OC)c(CN2CCN(S(=O)(=O)c3ccc(NC(C)=O)cc3)CC2)c1 | 25 | 2 | 10* | 0 | 13 | 1 | 0
O=C(NN1C(=O)/C(=C/c2ccc(O)c(O)c2)SC1=S)c1ccccc1 | 17 | -31 | 7.5* | 0 | 23 | 6.6* | 12*
CC1NC(=O)NC1CCCCCC(=O)Nc1ccc(F)cc1 (stereo not given) | 7 | -3 | 84* | 0 | -4 | 98* | 0 | GFP quench DR=>68
CN(C)C1CN(Cc2cn(Cc3ccc(Cl)cc3)nn2)S(=O)(=O)C1 (stereo not given) | nt | 7 | nt | -1 | 1 | nt | nt
C#CC(C)OCC1CNC(=S)O1 (stereo not given) | nt | 0 | -3 | 0 | 4 | nt | nt
O=C(Cn1[nH]c(=O)c2ccccc2c1=O)Nc1ccc(-c2nnc3n2CCCCC3)cc1 | 26 | -1 | 12* | 0 | 3 | 10* | 0
Cc1ccc(C(=O)N2CC(C)CC(C)C2)cc1NC1=NC2CS(=O)(=O)CC2S1 (stereo not given) | -18 | 3 | 22* | 1 | 3 | 26* | 0 | GFP quench DR=>68
SMILES | Arrestin-AP2 inh | MT1-MMP act inh | Rin1-Abl PPI inh | TbMetRS inhib | SKN-1 block | Rin1-Abl confirm | GFP quench | others
CN(C)CC1CCCCC1OC(=O)/C=C/c1ccccc1 (stereo not given) | -24 | 4 | -4 | 3 | 1 | nt | nt
Cc1c(F)cccc1NC(=O)CCC(=O)O | 30 | 0 | -1 | -1 | -12 | nt | nt
O=C1CC(C(=O)Nc2ccccc2)C2(CCCC2)O1 (stereo not given) | 2 | -1 | 7.7* | -2 | -8 | -2 | -1
CCC(NC(=O)CSc1nnnn1C1CC1)c1ccc(Br)cc1 (stereo not given) | -5 | -2 | 2 | 0 | 3 | nt | nt
Cc1ccc(NC(=O)c2ccc(NC(=O)c3ccccc3)cc2)cc1C | -17 | 6 | 1 | 0 | -9 | nt | nt
CC(C)n1c(CNC(=O)c2ccccc2F)nnc1SCC(=O)NC1CCCCC1 | 10 | -2 | 3 | 0 | 7 | nt | nt
O=C1NC[C@H](Cc2ccc(O)cc2)N(C[C@@H]2CCCN2C[C@H](Cc2ccc(O)cc2)N2C[C@H](Cc3ccccc3)N(CCc3ccccc3)C(=O)C2=O)C1=O | nt | 0 | nt | 0 | 8 | nt | nt
Cc1ccc(S(=O)(=O)NN2C(=O)c3ccccc3NC2c2ccccc2F)cc1 (stereo not given) | 7 | -5 | 13* | 1 | 7 | -2 | -5
COc1cccc(CC(=O)Nc2ccc(S(=O)(=O)N3CCCCC3)cc2)c1 | 39 | 3 | 8.9* | 0 | -6 | 5 | 0
c1ccc(CCNc2ncnc3ccccc23)cc1 | -9 | -13 | 2 | -1 | 8 | nt | nt
CCCCSc1cc(=O)[nH]c(N)n1 | 13 | -4 | 29* | -1 | -4 | 21* | -2 | GFP quench DR=>68
COc1ccc(NC(=O)c2cc(S(=O)(=O)N3CCOCC3)ccc2N2CCOCC2)cc1 | -9 | -4 | 0 | 0 | -3 | nt | nt
CCCCCCCCN1C(=O)[C@H](CC(=O)NCCCOC)C[C@@]2(C(=O)OC)CCCCC=C12 | nt | 2 | nt | -1 | 17 | nt | nt
COCCN(CCOC)C(=O)CSc1ccc(S(=O)(=O)N2CCN(C)CC2)cn1 | -3 | 0 | 12* | 0 | -2 | 26* | 1 | GFP quench DR=>68
CCOC(=O)c1cc2c(ccn2C)n1Cc1ccc(C#N)cc1 | 29 | -4 | -2 | -1 | 7 | nt | nt
CN(C(=O)c1ccc(NC(=O)Cc2ccc(NC(=O)C3CCN(C(=O)C4CC4)CC3)cc2)cc1)C1CC1 | 19 | 1 | 37* | 0 | 4 | 34* | 1 | GFP quench DR=>68
Cc1cc(C)cc(NC(=O)N2CCNC(=O)C2CC(=O)Nc2cc(Cl)ccc2Cl)c1 (stereo not given) | 10 | 9 | 10* | 0 | 12 | 8.0* | 1
